The source of these data is paper PMC9055986 (RSC Advances, 2020).

Assay [1] addresses PARP-1 (Homo sapiens, UniProt P09874). Kind of assay: In vitro PARP-1 inhibitory assay. The format is biochemical. As to conditions: IC50 (nM), in vitro inhibitory activity against PARP-1; mean ± S.E.M., n = 3.
The test system of assay [2] is MCF-7 cells. Nature of the assay: Cell cycle analysis. The format is cell-based. As to conditions: for cell cycle arrest: MCF-7 cell line, in words; for DNA content% % G0–G1 / DNA content% % G2–M / DNA content% % Pre G1 / DNA content% % S: MCF-7 cells, 10 μg mL^−1, 24 h.
The test system of assay [3] is MCF-7 cells. Kind of assay: Annexin V-FITC apoptosis assay. As to conditions: 2.5 μM, 24 h, Annexin V and PI double staining. Type of assay: cell-based. An outline of the steps:
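MCF-7 cells exposed to test compound (2.5 μM) for 24 h, then double-stained with Annexin V-FITC and propidium iodide. Stained cells were detected by flow cytometry, and the percentage of apoptotic cells was determined.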

The structures appear in SMILES notation.

Chain of PARP-1 (P09874 whole entry): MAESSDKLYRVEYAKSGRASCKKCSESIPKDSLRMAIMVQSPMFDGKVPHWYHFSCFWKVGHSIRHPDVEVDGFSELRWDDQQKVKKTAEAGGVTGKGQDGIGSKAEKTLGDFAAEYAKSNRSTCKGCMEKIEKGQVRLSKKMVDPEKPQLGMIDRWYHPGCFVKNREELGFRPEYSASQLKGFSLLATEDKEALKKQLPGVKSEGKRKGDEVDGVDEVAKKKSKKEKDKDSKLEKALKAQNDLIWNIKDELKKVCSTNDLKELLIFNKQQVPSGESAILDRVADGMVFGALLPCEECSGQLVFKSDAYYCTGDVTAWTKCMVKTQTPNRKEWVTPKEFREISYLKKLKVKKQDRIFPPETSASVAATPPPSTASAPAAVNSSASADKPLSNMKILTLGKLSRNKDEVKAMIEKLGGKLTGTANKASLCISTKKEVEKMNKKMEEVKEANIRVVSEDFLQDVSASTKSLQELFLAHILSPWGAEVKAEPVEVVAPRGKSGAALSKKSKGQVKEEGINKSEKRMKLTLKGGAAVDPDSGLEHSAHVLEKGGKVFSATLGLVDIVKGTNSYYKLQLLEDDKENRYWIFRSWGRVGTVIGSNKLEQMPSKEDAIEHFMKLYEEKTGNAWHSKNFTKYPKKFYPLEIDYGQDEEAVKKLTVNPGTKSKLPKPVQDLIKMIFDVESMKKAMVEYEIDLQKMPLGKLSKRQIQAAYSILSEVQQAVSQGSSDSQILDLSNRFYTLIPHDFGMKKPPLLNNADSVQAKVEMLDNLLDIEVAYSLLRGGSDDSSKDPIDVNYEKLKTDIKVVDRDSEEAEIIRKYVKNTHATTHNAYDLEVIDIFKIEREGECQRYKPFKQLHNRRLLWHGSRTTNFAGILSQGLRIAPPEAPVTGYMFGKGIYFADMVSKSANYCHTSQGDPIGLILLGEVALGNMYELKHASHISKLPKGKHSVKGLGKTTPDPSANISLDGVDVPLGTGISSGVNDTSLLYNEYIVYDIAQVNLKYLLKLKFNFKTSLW

As for `COC(=O)c1ccc(NC(=O)Cn2c(=S)n(-c3ccccc3)c(=O)c3ccccc32)cc1` [Compound 6a, Methyl 4-(2-(4-oxo-3-phenyl-2-thioxo-3,4-dihydroquinazolin-1(2H)-yl)acetamido)benzoate], in assay [1], the IC50 amounted to 56 ± 2.95 nM.
Regarding `NS(=O)(=O)c1ccc(NC(=O)CNNc2nc3ccccc3c(=O)n2-c2ccccc2)cc1` [Compound 12c, 2-(2-(4-Oxo-3-phenyl-3,4-dihydroquinazolin-2-yl)hydrazinyl)-N-(4-sulfamoylphenyl)-acetamide], it took 27.9 ± 3.45 nM to reach half-maximal inhibition in assay [1] (IC50). Also, in assay [2], the cell cycle arrest entry was “cell growth arrest at the G2/M phase”, the “DNA content% % G0–G1” value worked out at 43.28%, the “DNA content% % G2–M” value is listed as 23.49% and the “DNA content% % Pre G1” value was 19.31%. Besides, the “DNA content% % S” value in assay [2] stood at 33.23%.
With `CN[C@@H]1C[C@H]2O[C@@](C)([C@@H]1OC)n1c3ccccc3c3c4c(c5c6ccccc6n2c5c31)C(=O)NC4` [Stauroporine, reference compound], the “Apoptosis Total” value in assay [3] turned out to be 31.74%. In assay [2], the “DNA content% % G0–G1” value is given as 37.19%, the “DNA content% % G2–M” value turned out to be 36.59% and the “DNA content% % S” value is recorded as 26.22%.
Consider `CC(=O)c1ccc(NC(=O)Cn2c(=S)n(-c3ccccc3)c(=O)c3ccccc32)cc1` [Compound 6b, N-(4-Acetylphenyl)-2-(4-oxo-3-phenyl-2-thioxo-3,4-dihydroquinazolin-1(2H)-yl)acetamide], for which inhibition in assay [1] was half-maximal at 64.7 ± 3.38 nM (IC50).
`COc1ccc(-c2cc(-c3ccc(NC(=O)CSc4nc5ccccc5c(=O)n4-c4ccccc4)cc3)nc(N)c2C#N)cc1` [Compound 8a, N-(4-(6-Amino-5-cyano-4-(4-methoxyphenyl)pyridin-2-yl)phenyl)-2-((4-oxo-3-phenyl-3,4-dihydroquinazolin-2-yl)thio)acetamide] yielded an IC50 in assay [1] of 32.5 ± 2.64 nM.
In the case of `O=c1c2ccccc2nc(NN=Cc2ccc(O)cc2)n1-c1ccccc1` [Compound 13b, 2-(2-(4-Hydroxybenzylidene)hydrazinyl)-3-phenylquinazolin-4(3H)-one], the IC50 in assay [1] was 44.2 ± 3.12 nM.
As to `COC(=O)c1ccc(NC(=O)CNNc2nc3ccccc3c(=O)n2-c2ccccc2)cc1` [Compound 12a, Methyl 4-(2-(2-(4-oxo-3-phenyl-3,4-dihydroquinazolin-2-yl)hydrazinyl)acetamido)benzoate], the IC50 in assay [1] was 39.1 ± 3.89 nM. Besides, in assay [2], the cell cycle arrest entry is listed as “cell growth arrest at the G2/M phase”, the “DNA content% % G0–G1” value was 38.51%, the “DNA content% % G2–M” value was 38.06% and the “DNA content% % Pre G1” value is 26.55%. Besides, the “DNA content% % S” value in assay [2] came to 23.43%.
Turning to `COc1ccccc1C=NNc1nc2ccccc2c(=O)n1-c1ccccc1` [Compound 13c, 2-(2-(2-Methoxybenzylidene)hydrazinyl)-3-phenylquinazolin-4(3H)-one], the IC50 in assay [1] was determined as 45.6 ± 2.86 nM.

What is called IC50 is the point on the concentration scale where inhibition reaches its midpoint.
